Screening data deposited in PubChem BioAssay by Johns Hopkins Ion Channel Center.
KCNK9 inh – inhibitors of human KCNK9 two-pore domain potassium channel; HEK293 KCNK9, FluxOR thallium flux fluorescence; stronger effect = lower value; 310,000 tested, 1.2% active; Q9NPC2; B-score at 10 µM;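 active = ratio B-score over 3 SD below the library mean, with starting fluorescence within 5 SD of its mean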;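 also: negative B-score means less thallium flux so channel inhibition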
Kir21 inh – Kir2.1 (mouse) channel inhibition | HEK293-Kir2.1, FluxOR thallium flux fluorescence; stronger effect = lower value | B-score at 10 µM | 310,000 tested, 0.85% active;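 active = fluorescence ratio B-score at or below minus 3 SD of library scores, with starting-brightness B-score within 2 SD, cut at about -4.2 in these data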;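 also: channel flux triggered by added potassium and thallium sulfate stimulus; B-score of peak minus minimum fluorescence over baseline after thallium stimulus; more negative B-score means stronger Kir2.1 block with less thallium influx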
KCNQ1 inh – blocks the human KCNQ1 potassium channel | P51787 | CHO-K1 KCNQ1, FluxOR thallium flux fluorescence; stronger effect = higher value | B-score at 10 µM | 310,000 tested, 1.3% active;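 active = compounds whose thallium flux B-score, printed positive for inhibition, exceeds three library SD while starting fluorescence stays within three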;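 also: channel opened by potassium depolarization with thallium stimulus after 20 min compound exposure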
KCNQ1 pot – human KCNQ1 channel potentiation or activation; AID 2648; 310,000 tested, 0.35% active; B-score at 10 µM; P51787; CHO-K1 KCNQ1, thallium flux FluxOR fluorescence; stronger effect = higher value;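 active = fluorescence ratio B-score, a plate-corrected score, at least three library SD, with initial intensity B-score within 5 SD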
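Assay system: CHO-K1 cells stably expressing KCNQ1. Medium: assay buffer for compound exposure, DMSO matched across wells. Timing: 37 °C overnight plating, 90-min dark dye load, 20-min compound pretreatment. Signal: kinetic FluxOR fluorescence, 10 s baseline plus 110 s post-stimulus.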
hERG rescue – shields human hERG channel from block by proarrhythmic agents | CHO-hERG, FluxOR thallium flux, dofetilide IC70 present | activation (rescue from dofetilide block), less the hit threshold, % at 10 µM | 310,000 tested, 0.51% active | Q12809;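 active = activation above the mean of controls blocked by dofetilide plus 5 SD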;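 also: thallium influx through hERG after potassium depolarization seen as dye fluorescence rise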
KCNK3 block – human KCNK3 channel inhibition, primary screen | O14649 | CHO-KCNK3 thallium flux, FluxOR fluorescence; stronger effect = lower value | B-score at 10 µM | 340,000 tested, 0.84% active | AID 602410;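 active = B-score under library mean minus 4 SD, starting fluorescence ratio at most library mean plus 5 SD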;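 also: more negative B-score means stronger inhibition of thallium flux through KCNK3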
Target sequence (O14649 whole entry, looked up): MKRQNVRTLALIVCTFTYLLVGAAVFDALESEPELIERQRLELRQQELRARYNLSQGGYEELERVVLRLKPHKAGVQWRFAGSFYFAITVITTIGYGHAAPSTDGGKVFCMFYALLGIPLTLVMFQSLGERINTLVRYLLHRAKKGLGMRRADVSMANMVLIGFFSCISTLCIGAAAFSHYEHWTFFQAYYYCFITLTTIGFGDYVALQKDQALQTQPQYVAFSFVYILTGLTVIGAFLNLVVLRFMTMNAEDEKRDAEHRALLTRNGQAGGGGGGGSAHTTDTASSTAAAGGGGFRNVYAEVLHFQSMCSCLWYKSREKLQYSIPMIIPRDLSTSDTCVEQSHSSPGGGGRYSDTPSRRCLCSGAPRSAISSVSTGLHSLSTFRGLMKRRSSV
Starred values were filed as active, the others as inactive; i = inactive; · = no result given. Hits are enriched below; roughly 3.8% of the tested compounds scored in any of these assays.

SMILES | KCNK9 inh | Kir21 inh | KCNQ1 inh | KCNQ1 pot | hERG rescue | KCNK3 block
CCOC(=O)c1cc2c(=O)n3ccccc3nc2n(Cc2ccco2)c1=NC(=O)c1cccc(OC)c1 | i | -0.78 | 7* | i | -21 | i
Cc1ccc(-n2c(-c3cc(-c4ccco4)[nH]n3)n[nH]c2=S)c(Br)c1 | i | -0.25 | 6* | i | -15 | i
CC1(C)SC(=S)N(NC(=O)Nc2ccccc2)C1N(O)C(=O)Nc1cccc2ccccc12 (stereo not given) | i | 0.04 | 9* | i | -11 | i
COc1ccc(NC(=S)Nc2ccccn2)c(OC)c1 | i | -1.7 | i | i | 5.2* | i
Cc1ccccc1C(=O)N1[C@@H](C(C)C)COc2cc(Br)ccc2S1(=O)=O | · | · | · | · | · | i
NC(=O)CSc1nccn1Cc1ccccc1 | i | -1.1 | i | i | -12 | i
NC1(C(=O)O)CSSC1 | · | · | · | · | · | i
OCCN1CCN(Cc2cccc(Oc3ccc(Cl)cc3)c2)CC1 | i | -5.2* | i | i | -16 | i
CC(COc1ccccc1Cc1ccccc1)N1CCCCC1 (stereo not given) | i | -5.8* | i | i | -11 | ·
C/C(=N\N=C(N)N)c1cc(Cl)ccc1Cl | i | -5.8* | i | i | -5 | i
CN(CC(=O)NCCc1ccc(F)cc1)Cc1ccc(Br)cc1 | i | -6.6* | i | i | -13 | i
CCN(C(=O)COC(=O)CCCOc1ccc(Cl)cc1C)c1c(N)n(Cc2ccccc2)c(=O)[nH]c1=O | · | · | · | · | · | i
Cc1ccc(N(CC2CO2)S(=O)(=O)c2ccc([N+](=O)[O-])cc2)cc1 (stereo not given) | i | -4.3* | i | i | -1 | i
COC(=O)c1sc(NC(=O)CSc2n[nH]c(N)n2)c(C(=O)OC)c1C | i | -1.3 | i | i | -12 | i
CCCCNC(=O)CCSc1ccc(C)cc1 | i | -0.57 | i | i | -4 | i
Fc1ccc(C2=Nc3cccc4cccc(c34)N2)cc1 | i | -0.07 | i | i | -1 | i
O=C1c2cccc3c([N+](=O)[O-])ccc(c23)C(=O)N1O | i | -3.4 | 8* | i | -23 | i
CCN(CC)c1ccc2cc(-c3nc4ccccc4[nH]3)c(=O)oc2c1 | i | -8.3 | 27* | i | -53 | i
CC(C)(C)c1ccccc1OCCOCCNCc1ccccc1 | i | -9.3* | i | i | -7 | i
CCCCCc1nnc(NC(=O)C2=COCCO2)s1 | i | 0.91 | i | i | -6 | i
COc1cccc(NC(=O)c2ccccc2OCc2c(C)noc2C)c1 | · | · | · | · | · | -11*
O=C(CSc1ncnc2c1cnn2-c1ccccc1)NC1CCS(=O)(=O)C1 (stereo not given) | · | · | · | · | · | i
C=CCNCCOCCOc1ccc(Cl)cc1C(C)(C)C | i | -11* | i | i | -10 | i
CC(=O)c1ccc(OCC(O)COc2ccc(C(C)=O)cc2)cc1 | i | 2.9 | i | i | 4.9* | i
Cc1nc2nc(SCc3ccccc3)[nH]n2c(=O)c1CCC(C)C | i | 0.06 | i | i | -6 | i
SMILES | KCNK9 inh | Kir21 inh | KCNQ1 inh | KCNQ1 pot | hERG rescue | KCNK3 block
O=[N+]([O-])c1ccc(-c2ccc(/C=N/n3cnnc3)o2)c(Br)c1 | i | 1.3 | i | i | 7.5* | i
COc1ccc(CCC2(C)OCC(CCCCO)O2)cc1 (stereo not given) | · | · | · | · | · | i
CCCCn1c(=N)n(CC(O)COc2cccc(C)c2)c2ccccc21 (stereo not given) | i | -5.2* | 7* | i | -24 | i
COc1cccc2sc(Nc3nnc(-c4cccs4)o3)nc12 | i | 1.9 | i | 19* | 34* | i
CC(=O)c1ccc(NC(=O)CCCN2C(=O)COc3ccc(C)cc32)cc1 | i | 0.44 | i | i | -9 | i
CCC1C(c2ccccc2)N(C)C(c2ccccc2)CC1(O)c1ccccc1 (stereo not given) | i | 0 | 12* | i | -23 | i
O=C(Nc1ccc(Br)cn1)c1cccc2ccccc12 | i | 2.5 | i | i | -4 | i
Cc1ccc(C)c(S(=O)(=O)N2CCN(C(=O)[C@H](C)N3C(=O)C4CC=CCC4C3=O)CC2)c1 (stereo not given in full) | · | · | · | · | · | i
COc1cc(NC(=O)c2csc(-c3ccncc3)n2)cc(C(=O)Nc2cccc(C(F)(F)F)c2)c1 | i | 0.51 | 11* | i | -26 | i
O=C(CN1C(=O)C(=O)N(CCC2=CCCCC2)C1=O)Nc1ccc(F)cc1F | · | · | · | · | · | i
CN(/C=C/C(=C\C=[N+](C)c1ccccc1)OCCCS(=O)(=O)[O-])c1ccccc1 | i | -4.6 | 6* | i | -19 | i
COc1ccc2ccccc2c1C1NC(=O)c2ccccc2N1 (stereo not given) | · | · | · | · | · | i
O=C(CCNS(=O)(=O)c1ccc2ccccc2c1)NCCOc1ccccc1 | · | · | · | · | · | i
CCOc1ccc(NC2=C(Cl)C(=O)N(C3CCCCC3)C2=O)cc1 | i | 0.45 | i | i | -4 | i
COc1cccc(Cl)c1NC(=O)N1CCc2c([nH]c3ccccc23)C1C(F)(F)F (stereo not given) | i | 1.9 | i | i | -5 | i
CC(C)(c1ccccc1)c1ccc(OCCCN2CCNCC2)cc1 | i | -5.8* | i | i | -9 | i
O=C(Nc1cccc(C(F)(F)F)c1)C(SCCO)c1ccccc1 (stereo not given) | -7.4* | -1.3 | i | i | -11 | i
CC1(C)Cc2cccc(OCC(=O)N3CCN(S(=O)(=O)c4ccc(F)cc4)CC3)c2O1 | i | -0.01 | i | i | -12 | i
Fc1ccccc1N1CCN(CC2CCCCC2)CC1 | i | -0.84 | i | i | -10 | i
CN(C)c1ccc(/C=C(\C#N)C(=O)NCc2ccco2)cc1 | i | -0.87 | i | i | -5 | ·
COc1cccc(NC(=O)Cn2nnc(C(=O)NCCc3ccccc3)c2N)c1 | i | -0.48 | i | i | -6 | i
CCn1ccc(C(=O)Nc2ccsc2C(=O)OC)n1 | i | 0.5 | i | i | -8 | i
